Bioassay records: PubChem BioAssay, Sanford-Burnham Center for Chemical Genomics
DNMT1 inh: DNMT1 (human) enzyme inhibition | P26358 | DNMT1 molecular beacon, Hinp1I cleavage, fluorescence | inhibition (reported as % activation of signal), % at 10 µM | 0.83% of 360,000 active; in the data active = inhibition above about 50%
SUMO1 PPI mod: modulators of human SUMO1-mediated protein-protein interactions; inhibition, % at 20 µM; 0.33% of 360,000 active; P63165; SUMO1 binding to a labelled peptide, TR-FRET, 1 h; in the data active = inhibition above about 37%
Target sequence (P63165 whole entry, looked up): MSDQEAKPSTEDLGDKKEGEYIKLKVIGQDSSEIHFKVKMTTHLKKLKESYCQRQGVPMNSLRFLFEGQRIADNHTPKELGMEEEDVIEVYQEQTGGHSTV
Scp1 inh: blocks human Scp-1 phosphatase activity. Recombinant Scp1, phosphopeptide, malachite green phosphate absorbance. inhibition, % at 20 µM. 0.88% of 340,000 active. AID 493091;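 active = inhibition above about 50% at 20 µM, limit read from the data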;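 also: plate controls were DMSO wells with enzyme for no effect and wells lacking enzyme for full effect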
Target sequence (Q9GZU7 76-261 limits assumed): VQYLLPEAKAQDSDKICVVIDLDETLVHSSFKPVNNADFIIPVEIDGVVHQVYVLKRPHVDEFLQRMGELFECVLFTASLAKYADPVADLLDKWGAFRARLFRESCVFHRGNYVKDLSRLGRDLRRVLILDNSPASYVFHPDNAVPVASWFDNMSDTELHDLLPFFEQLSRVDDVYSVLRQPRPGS
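Times: enzyme reaction 45 min at room temperature, colour 5 min, stabilisation 30 min. Material: SCP-1 catalytic fragment, aa 76-261. Medium: Acidic Tris acetate buffer with magnesium and detergent. Signal: colorimetric free-phosphate detection, absorbance 630 nm. Read-out basis: % inhibition of SCP-1 phosphate liberation. Reagent: Phosphorylated 17-residue peptide substrate.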
STEP inh: inhibitors of human striatal-enriched phosphatase STEP; inhibition, % at 20 µM; recombinant STEP, OMFP fluorogenic substrate, fluorescence; P54829; 0.25% of 360,000 active;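 active = inhibition at 20 µM, scaled per plate between control wells, above about 37%, limit read from the data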;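 also: 0% = DMSO with enzyme and substrate and 100% = substrate only without enzyme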
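System: STEP (striatal-enriched tyrosine phosphatase) enzyme, cell-free; medium: Bis-Tris pH 6.0 buffer with DTT, detergent; dosing: 20 µM, 1% DMSO; times: reaction 20 min, ambient temperature; detection: fluorescence, 480/540 nm; read-out basis: normalized % inhibition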
CSN deneddyl inh: blocks human CSN-mediated cullin deneddylation; Q92905; Purified CSN, SCF-Nedd8-OG deneddylation, fluorescence polarization; inhibition, % at 12.5 µM; 0.38% of 360,000 active; AID 651999;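 active = pattern-corrected inhibition above about 35%, with an unprinted fluorescence ratio check between 0.5 and 1.5, limit read from the data, passing the limit was not always enough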;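 also: 0% = enzyme with substrate and 100% = substrate without enzyme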
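Assay system: Purified human Csn5 enzyme expressed in HEK293T cells | Amount: Enzyme 0.24 nM | Measured by: Fluorescence polarization readout | Medium: Tris/NaCl/DTT buffer, pH 7.5 | Compound dosing: One concentration, 12.5 µM, 0.25% DMSO | Times: 90 min incubation of compound, enzyme and substrate at room temperature | Control set: no-enzyme wells high, enzyme-with-substrate wells low | Read-out: % inhibition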
LMPTP block: blocks human LMPTP phosphatase; recombinant LMPTP-A, OMFP fluorogenic substrate, fluorescence intensity; P24666; inhibition, % at 20 µM; 0.22% of 360,000 active;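 active = compounds that cut the enzyme signal by at least half of the control window in the single-dose screen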;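 also: plate controls were DMSO wells with enzyme plus substrate for no effect and substrate without enzyme for full effect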
Target sequence (P24666 whole entry, looked up): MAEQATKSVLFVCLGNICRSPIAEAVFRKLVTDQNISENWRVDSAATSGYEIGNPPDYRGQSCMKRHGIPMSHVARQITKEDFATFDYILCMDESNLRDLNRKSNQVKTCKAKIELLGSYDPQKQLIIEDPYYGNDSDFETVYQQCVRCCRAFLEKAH
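Test system – LMPTP-A enzyme · Amount – LMPTP-A at 0.625 nM final in the reaction · Buffer or medium – Bis-Tris pH 6.0, DTT, detergent · Reagent – OMFP 400 µM · Doses – single 20 µM dose · Schedule – reaction 50 min, room temperature, dark · Detection – fluorescence intensity of OMFP turnover product · Evaluation – percent inhibition versus substrate-only and uninhibited controls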
Scp1 confirm: Scp-1 (human) inhibition, single-dose confirmed. shares compounds with Scp1 inh. recombinant SCP-1 catalytic domain, phosphate release, malachite green absorbance. 61% of 2,500 active. inhibition, % at 20 µM;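 also: plate controls were DMSO with enzyme for no effect and buffer wells lacking enzyme for full effect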
Scp-1 MG ctr: interferes with malachite green readout, flagging false Scp-1 hits. shares compounds with Scp1 inh. Colorimetric interference counterscreen, malachite green absorbance 630 nm. apparent inhibition (interference), % at 20 µM. 2,500 tested, under 10 active. AID 540313;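 also: compounds added after enzyme reaction finished so only phosphate colour detection is probed; plate controls were DMSO wells with completed Scp-1 reaction for no effect and substrate wells lacking enzyme for full effect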
Scp1 DSF: validation of human Scp-1 inhibitors by thermal shift binding; 25% of 1,500 active; shares compounds with Scp1 inh; Recombinant SCP1, Sypro Orange thermal shift Tm; thermal shift relative to vanadate control, % at 40 µM; AID 540329;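 active = substances whose mean melting-temperature shift, as a percentage of the reference inhibitor's shift, reaches about 5.3%, limit read from the data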;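 also: 0% = Tm of DMSO wells and 100% = Tm with sodium orthovanadate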
* marks the source's active call; other numbers are inactive results; / = no result shown. Hits are enriched below; roughly 1.9% of the tested compounds scored in any of these assays.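 The calls were made as follows, unless noted: active = inhibition of at least 30% at 20 µM; inactive = the rest.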

SMILES | DNMT1 inh | SUMO1 PPI mod | Scp1 inh | STEP inh | CSN deneddyl inh | LMPTP block | Scp1 confirm | Scp-1 MG ctr | Scp1 DSF
O=C(COC(=O)Cn1cnc2ccccc21)Nc1ccc(OC(F)F)cc1 | -8 | -4 | 2 | -2 | 0 | 0 | / | / | /
O=C(O)c1ccc([N+](=O)[O-])c2c1C(=O)c1ccccc1C2=O | 4 | -14 | 0 | -1 | 6 | -1 | / | / | /
C#CCOc1ccc(CNC[C@H]2O[C@@H](n3ccc(N)nc3=O)[C@H](O)[C@@H]2O)cc1 | 5 | 3 | / | 2 | 3 | -1 | / | / | /
COc1ccc(NC(=O)Nc2ccc(N(C)C)cc2)cc1 | -8 | 1 | 57* | -4 | 1 | 0 | -3 | -14 | /
O=C1NCCOC(=O)[C@H](Cc2ccc(F)cc2)CC/C=C/C[C@@H]1CC(=O)N(CCO)Cc1ccccc1 | 4 | 0 | -8 | 0 | -4 | -3 | / | / | /
CC(=O)Nc1ccc2c(O)cc(S(=O)(=O)O)cc2c1 | 28 | 7 | 59* | 23 | 0 | 31 | 46* | -14 | 0
CCc1nnc(NC(=O)CCC(=O)N2CCN(C3c4ccccc4-c4ccccc43)CC2)s1 | -2 | -5 | 72* | 1 | -1 | 0 | -21 | -12 | /
CCc1ccc(CNCCNC(=O)c2ccco2)cc1 | 3 | -17 | -15 | 3 | 4 | 6 | / | / | /
O=C(O)c1ccccc1NCc1ccncc1 | -3 | 11 | -3 | -4 | 6 | -1 | / | / | /
NS(=O)(=O)c1ccc(NC(=S)Nc2ccc(F)c(F)c2)cc1 | 2 | -4 | 60* | -3 | -1 | -1 | -2 | -11 | /
COc1ccccc1N1C(=O)Cc2ccccc2C1=O | -8 | 3 | -1 | 11 | 0 | 6 | / | / | /
O=C1NC(=Nc2ccccc2)S/C1=C\c1cccs1 | 2 | -1 | 97* | 21 | 4 | 31 | 20 | -14 | /
COc1cc(/C=C/C(=O)O)cc(S(=O)(=O)NNC(=O)c2cc(C)oc2C)c1OC | 18 | 4 | 53* | -1 | -5 | -1 | 49* | 3 | -3
COc1ccc(CNc2ncnc(N)n2)cc1 | -1 | 2 | 9 | -3 | 0 | -2 | / | / | /
COc1ccc(CCNC(C(=O)Nc2cc(C)cc(C)c2)c2ccccc2)cc1 (stereo not drawn) | -3 | 2 | 54* | 0 | -2 | 4 | -9 | -5 | /
O=C(CSc1nc2ccccc2c(=O)n1-c1ccccc1)NC(=O)CN1CCCC1=O | 31 | 7 | 58* | 20 | 4 | 4 | 39* | -10 | -14
O=C(Nc1ccc(S(=O)(=O)Nc2nccs2)cc1)c1ccc(=O)[nH]c1 | -1 | 32 | 70* | -2 | 16 | 6 | 60* | -12 | 8.9*
Cc1cc(Cl)ccc1OCC(=O)N[C@@H](Cc1ccccc1)c1nc2ccccc2[nH]1 | 7 | -3 | 86* | 1 | -2 | -2 | 36* | -10 | -24
Cc1ccccc1/C=C/c1cc[n+](C)cc1 | 1 | -16 | 58* | 2 | -1 | -1 | -12 | -20 | /
Cc1ccc(/C=C/C(=O)N2CCN(S(=O)(=O)c3cccs3)CC2)o1 | 0 | 9 | -5 | -2 | 2 | 0 | / | / | /
C[N+]1(CN2C(=O)C3C4C=CC(C4)C3C2=O)CCCCC1 (stereo not drawn) | 3 | -3 | 103* | -2 | 3 | -3 | 89* | -7 | 3
C(=C\n1nnc2ccccc21)/c1ccccn1 | 6 | -22 | -2 | 2 | -4 | -1 | / | / | /
O=C(COC(=O)c1ccc(NS(=O)(=O)c2cccs2)cc1)Nc1nc2c(F)c(F)c(F)cc2s1 | 14 | 9 | 51* | 14 | 30 | 40 | 65* | -11 | 26*
CCOC(=O)C1CCCN(C(=O)c2ccc(Cn3c(=S)[nH]c4cc(C(=O)OC)ccc4c3=O)cc2)C1 (stereo not drawn) | 4 | 2 | 60* | 4 | 21 | 1 | 31* | -16 | -2
Cc1[nH]c(=O)c(C#N)c(C)c1CCC(=O)Nc1cc(S(C)(=O)=O)ccc1Cl | -1 | -3 | 58* | -1 | 4 | -1 | 2 | -8 | /
SMILES | DNMT1 inh | SUMO1 PPI mod | Scp1 inh | STEP inh | CSN deneddyl inh | LMPTP block | Scp1 confirm | Scp-1 MG ctr | Scp1 DSF
O=C(O)Cc1ccc(-n2cccc2)cc1 | 96* | 8 | 80* | 2 | 22 | 4 | 53* | -17 | -6
COc1ccc(CCNC(=O)c2ccc3c(=O)n(Cc4ccco4)c(=S)[nH]c3c2)cc1OC | -7 | 11 | 58* | 4 | 6 | 4 | -14 | -17 | /
CCOc1cc2[nH]c(=S)n(Cc3ccc(C(=O)NCCCN(CC)CC)cc3)c(=O)c2cc1OCC | -1 | 11 | 59* | -1 | 3 | 0 | -13 | -11 | /
O=C(O)c1ccc(S(=O)(=O)N(Cc2ccccc2)C2CCCCC2)cc1 | 1 | 1 | 2 | 0 | -2 | -2 | / | / | /
O=C(NCCCn1ccnc1)/C(=C/c1ccc(Cl)cc1)NC(=O)c1ccccc1 | -1 | -5 | -5 | 0 | 5 | -6 | / | / | /
COc1ccc(/C=C/C(=O)NCc2cccnc2)cc1 | -2 | -2 | -5 | 2 | -6 | -2 | / | / | /
Cc1ccc(C2=NN(CC(=O)NCc3ccccn3)C(=O)CC2)cc1 | 3 | 0 | -5 | -3 | -4 | -1 | / | / | /
Cc1ccc(-c2ocnc2C(=O)N2CCOCC2)cc1 | 1 | 4 | 2 | 0 | -1 | 0 | / | / | /
CCOC(=O)COc1ccccc1/C=N\NC(=O)c1cc2c(ccc3ccccc32)o1 | -5 | -10 | 84* | 4 | 3 | 6 | 39* | -3 | 0
C/C(=C\c1ccccc1)C(=O)NCc1ccco1 | 27 | 0 | -6 | -3 | -2 | -1 | / | / | /
CCOCCCN(C(=O)Cn1nnc(-c2ccc(OC)c(OC)c2)n1)C(C(=O)NCC1CCCO1)c1ccc(F)cc1 (stereo not drawn) | -1 | 1 | 1 | 2 | 0 | -1 | / | / | /
O=C(O)Cc1ccc(S(=O)(=O)N2CCCC2)s1 | 67* | 10 | 93* | 18 | 15 | 2 | 58* | -22 | 0
